# Test results published in ChEMBL document CHEMBL3576771, “Molecular determinants of biased agonism at the dopamine D₂ receptor” (J Med Chem, 2015).
# Assays:
# [1] = biological target: T1, D(2) dopamine receptor (Homo sapiens, UniProt P14416); assay: Displacement of [3H]spiperone from human dopamine D2L receptor transfected in CHO cells after 1 hr by scintillation counting analysis; type: cell-based
# [2] = biological target: T1, D(2) dopamine receptor; assay: Intrinsic activity at human dopamine D2S receptor expressed in HEK293 cells co-transfected with Galphai2 assessed as [35S]GTPgammaS binding after 30 mins by [35S]GTPgammaS incorporation assay; type: functional, cell-based
# [3] = biological target: D(1B) dopamine receptor (Homo sapiens, UniProt P21918); assay: Displacement of [3H]SCH23390 from human dopamine D5 receptor transfected in HEK293 cells after 1 hr by scintillation counting analysis; type: cell-based
# [4] = biological target: T2, D(4) dopamine receptor (Homo sapiens, UniProt P21917); assay: Displacement of [3H]spiperone from human dopamine D4.4 receptor transfected in CHO cells after 1 hr by scintillation counting analysis; type: cell-based
# T2 sequence (P21917 whole entry): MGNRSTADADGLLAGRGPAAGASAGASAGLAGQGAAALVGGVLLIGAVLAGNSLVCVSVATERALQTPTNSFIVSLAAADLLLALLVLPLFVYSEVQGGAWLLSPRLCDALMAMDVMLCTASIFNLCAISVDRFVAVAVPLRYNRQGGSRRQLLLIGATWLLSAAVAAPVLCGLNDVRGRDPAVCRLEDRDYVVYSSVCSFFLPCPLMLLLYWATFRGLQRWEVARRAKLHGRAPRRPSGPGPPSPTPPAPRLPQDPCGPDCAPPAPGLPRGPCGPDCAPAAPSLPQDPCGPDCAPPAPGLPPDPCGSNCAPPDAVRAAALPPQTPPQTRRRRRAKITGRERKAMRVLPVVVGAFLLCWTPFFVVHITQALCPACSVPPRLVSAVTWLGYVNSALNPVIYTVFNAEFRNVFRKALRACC
# [5] = biological target: T1, D(2) dopamine receptor; assay: Intrinsic activity at human dopamine D2L receptor expressed in HEK293 cells co-transfected with Galpha0i assessed as [35S]GTPgammaS binding after 30 mins by [35S]GTPgammaS incorporation assay relative to quinpirole; type: functional, cell-based
# Outline: (§1)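 HEK293 membranes cotransfected with D2L or D2S plus PTX-insensitive Gαo1; 30 μg/mL protein with compounds and 10 μM GDP preincubated 30 min, 37 °C; then 0.10 nM [35S]GTPγS for 30 min, 37 °C; GF/B filtration.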
# [6] = biological target: D(3) dopamine receptor (Homo sapiens, UniProt P35462); assay: Displacement of [3H]spiperone from human dopamine D3 receptor transfected in CHO cells after 1 hr by scintillation counting analysis; type: cell-based
# [7] = biological target: 5-hydroxytryptamine receptor 2A (Homo sapiens, UniProt P28223); assay: Displacement of [3H]ketanserin from human 5-HT2A receptor transfected in HEK293 cells by scintillation counting analysis; type: cell-based
# [8] = biological target: T1, D(2) dopamine receptor; assay: Intrinsic activity at human dopamine D2L receptor expressed in HEK293 cells co-transfected with Galphai2 assessed as [35S]GTPgammaS binding after 30 mins by [35S]GTPgammaS incorporation assay; type: functional, cell-based
# [9] = biological target: T1, D(2) dopamine receptor; assay: Intrinsic activity at human dopamine D2S receptor expressed in HEK293 cells co-transfected with Galpha0i assessed as [35S]GTPgammaS binding after 30 mins by [35S]GTPgammaS incorporation assay relative to quinpirole; type: functional, cell-based; outline: as §1
# [10] = biological target: D(1A) dopamine receptor (Homo sapiens, UniProt P21728); assay: Displacement of [3H]SCH23390 from human dopamine D1 receptor transfected in HEK293 cells after 1 hr by scintillation counting analysis; type: cell-based
# [11] = biological target: T1, D(2) dopamine receptor; assay: Intrinsic activity at human dopamine D2L receptor expressed in HEK293 cells co-transfected with Galphai2 assessed as [35S]GTPgammaS binding after 30 mins by [35S]GTPgammaS incorporation assay relative to quinpirole; type: functional, cell-based; conditions: in the assay text read “after 75 mins” for “after 30 mins”
# Outline: (§2)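 Membranes from HEK293 cells cotransfected with D2L or D2S and PTX-insensitive Gαi2; 30 μg/mL protein, 10 μM GDP and compounds preincubated 30 min at 37 °C, then 0.10 nM [35S]GTPγS added for 75 min at 37 °C; filtration.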
# [12] = Displacement of [3H]prazosin from poricne cerebral cortex alpha1 adrenergic receptor by scintillation counting analysis; type: tissue-based, Sus scrofa
# [13] = biological target: T1, D(2) dopamine receptor; assay: Intrinsic activity at human dopamine D2S receptor expressed in HEK293 cells co-transfected with Galpha0i assessed as [35S]GTPgammaS binding after 30 mins by [35S]GTPgammaS incorporation assay; type: functional, cell-based
# [14] = biological target: T1, D(2) dopamine receptor; assay: Intrinsic activity at human dopamine D2S receptor expressed in HEK293 cells co-transfected with Galphai2 assessed as [35S]GTPgammaS binding after 30 mins by [35S]GTPgammaS incorporation assay relative to quinpirole; type: functional, cell-based; conditions: in the assay text read “after 75 mins” for “after 30 mins”; outline: as §2
# [15] = biological target: T1, D(2) dopamine receptor; assay: Displacement of [3H]spiperone from human dopamine D2S receptor transfected in CHO cells after 1 hr by scintillation counting analysis; type: cell-based
# [16] = biological target: T1, D(2) dopamine receptor; assay: Agonist activity at ARMS2-PK2-tagged human dopamine D2S receptor expressed in HEK293 cells co-expressing (EA)-tagged beta arrestin fusion protein assessed as recruitment of beta-arrestin-2 after 5 hrs by chemiluminescence assay relative to quinpirole; type: cell-based
# Outline: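 Transient transfection of D2S (ProLink-tagged) into HEK293 cells stably expressing EA-tagged β-arrestin-2; 5000 cells seeded, 24 h.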
# [17] = Displacement of [3H]WAY100635 from poricne cerebral cortex 5-HT1A receptor by scintillation counting analysis; type: tissue-based, Sus scrofa
# [18] = biological target: T1, D(2) dopamine receptor; assay: Intrinsic activity at human dopamine D2L receptor expressed in HEK293 cells co-transfected with Galpha0i assessed as [35S]GTPgammaS binding after 30 mins by [35S]GTPgammaS incorporation assay; type: functional, cell-based
# [19] = biological target: T1, D(2) dopamine receptor; assay: Agonist activity at ARMS2-PK2-tagged human dopamine D2S receptor expressed in HEK293 cells co-expressing (EA)-tagged beta arrestin fusion protein assessed as recruitment of beta-arrestin-2 after 5 hrs by chemiluminescence assay; type: cell-based
# [20] = biological target: D(1A) dopamine receptor (Sus scrofa) (UniProt P50130); assay: Displacement of [3H]SCH23390 from porcine dopamine D1 receptor in striatal membranes after 1 hr by scintillation counting analysis
# D(1A) dopamine receptor (Sus scrofa), sequence (P50130 whole entry, looked up): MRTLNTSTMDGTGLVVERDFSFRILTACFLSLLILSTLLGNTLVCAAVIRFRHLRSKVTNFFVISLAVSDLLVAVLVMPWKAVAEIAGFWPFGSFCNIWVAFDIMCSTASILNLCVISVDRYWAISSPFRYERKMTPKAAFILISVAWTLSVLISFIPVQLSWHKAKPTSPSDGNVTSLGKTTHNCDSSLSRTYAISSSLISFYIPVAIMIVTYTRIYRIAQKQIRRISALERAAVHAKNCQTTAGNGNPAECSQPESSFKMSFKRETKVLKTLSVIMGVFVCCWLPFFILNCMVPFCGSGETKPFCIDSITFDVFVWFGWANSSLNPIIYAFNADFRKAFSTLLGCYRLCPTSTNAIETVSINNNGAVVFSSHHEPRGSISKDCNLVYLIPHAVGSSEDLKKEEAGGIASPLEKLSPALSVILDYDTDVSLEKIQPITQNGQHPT
# D(1B) dopamine receptor, sequence (P21918 whole entry): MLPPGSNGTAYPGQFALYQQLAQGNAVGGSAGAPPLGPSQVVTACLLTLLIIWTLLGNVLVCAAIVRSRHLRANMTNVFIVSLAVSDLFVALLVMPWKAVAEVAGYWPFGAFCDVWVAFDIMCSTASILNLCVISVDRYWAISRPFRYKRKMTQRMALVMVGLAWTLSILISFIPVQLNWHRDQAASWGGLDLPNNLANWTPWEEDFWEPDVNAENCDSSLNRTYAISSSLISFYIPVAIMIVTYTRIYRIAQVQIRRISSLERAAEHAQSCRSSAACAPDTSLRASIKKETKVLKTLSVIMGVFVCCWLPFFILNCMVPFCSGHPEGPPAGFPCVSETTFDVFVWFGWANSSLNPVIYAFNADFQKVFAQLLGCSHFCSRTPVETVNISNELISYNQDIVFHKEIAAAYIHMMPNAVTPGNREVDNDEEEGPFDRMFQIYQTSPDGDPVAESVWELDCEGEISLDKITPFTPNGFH
# 5-hydroxytryptamine receptor 2A, sequence (P28223 whole entry): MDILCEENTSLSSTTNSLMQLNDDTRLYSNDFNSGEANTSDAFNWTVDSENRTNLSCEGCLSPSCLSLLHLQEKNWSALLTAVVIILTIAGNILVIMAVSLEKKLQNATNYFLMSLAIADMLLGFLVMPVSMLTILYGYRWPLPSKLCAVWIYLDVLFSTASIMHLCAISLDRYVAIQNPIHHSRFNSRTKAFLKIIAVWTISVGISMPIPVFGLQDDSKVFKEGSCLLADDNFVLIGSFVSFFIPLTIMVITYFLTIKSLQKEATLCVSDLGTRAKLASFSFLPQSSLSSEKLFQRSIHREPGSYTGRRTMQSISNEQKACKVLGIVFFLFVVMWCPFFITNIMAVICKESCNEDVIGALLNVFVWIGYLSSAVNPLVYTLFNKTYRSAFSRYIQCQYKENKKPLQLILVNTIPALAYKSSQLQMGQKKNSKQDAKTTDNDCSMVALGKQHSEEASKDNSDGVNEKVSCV
# D(3) dopamine receptor, sequence (P35462 whole entry): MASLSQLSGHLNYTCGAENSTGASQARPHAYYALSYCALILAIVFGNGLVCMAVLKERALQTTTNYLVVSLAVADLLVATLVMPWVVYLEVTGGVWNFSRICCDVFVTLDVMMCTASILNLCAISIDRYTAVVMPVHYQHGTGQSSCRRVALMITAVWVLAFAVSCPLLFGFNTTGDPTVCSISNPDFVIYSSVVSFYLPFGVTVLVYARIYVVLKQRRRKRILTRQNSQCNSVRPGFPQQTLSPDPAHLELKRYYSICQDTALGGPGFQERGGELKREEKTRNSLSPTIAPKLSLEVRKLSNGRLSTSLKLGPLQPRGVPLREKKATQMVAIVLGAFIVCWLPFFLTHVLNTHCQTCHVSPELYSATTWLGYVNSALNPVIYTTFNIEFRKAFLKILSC
# T1 sequence (P14416 whole entry): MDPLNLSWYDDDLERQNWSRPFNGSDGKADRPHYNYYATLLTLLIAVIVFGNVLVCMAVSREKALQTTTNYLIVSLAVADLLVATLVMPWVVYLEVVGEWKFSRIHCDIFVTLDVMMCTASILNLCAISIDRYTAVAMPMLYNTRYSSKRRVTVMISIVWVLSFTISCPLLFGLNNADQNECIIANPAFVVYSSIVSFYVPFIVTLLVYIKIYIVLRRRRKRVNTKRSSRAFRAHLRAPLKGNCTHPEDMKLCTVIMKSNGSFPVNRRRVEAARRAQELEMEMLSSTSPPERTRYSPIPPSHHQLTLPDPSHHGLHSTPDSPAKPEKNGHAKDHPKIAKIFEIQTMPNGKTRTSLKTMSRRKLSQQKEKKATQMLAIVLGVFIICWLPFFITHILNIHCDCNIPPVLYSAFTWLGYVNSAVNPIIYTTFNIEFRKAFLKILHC
# D(1A) dopamine receptor, sequence (P21728 whole entry): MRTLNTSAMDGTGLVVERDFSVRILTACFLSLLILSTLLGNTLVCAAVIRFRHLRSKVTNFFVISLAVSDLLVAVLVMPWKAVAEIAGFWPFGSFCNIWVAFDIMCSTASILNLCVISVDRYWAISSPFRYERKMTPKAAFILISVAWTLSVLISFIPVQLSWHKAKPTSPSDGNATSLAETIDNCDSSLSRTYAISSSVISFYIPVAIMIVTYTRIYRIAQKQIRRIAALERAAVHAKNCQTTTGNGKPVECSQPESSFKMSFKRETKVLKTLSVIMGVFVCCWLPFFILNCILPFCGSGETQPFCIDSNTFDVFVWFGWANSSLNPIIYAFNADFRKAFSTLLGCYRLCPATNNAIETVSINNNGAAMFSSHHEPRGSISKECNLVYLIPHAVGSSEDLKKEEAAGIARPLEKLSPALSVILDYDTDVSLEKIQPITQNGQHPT
Ki [1] [nM],EC50 [2] [nM],Ki [3] [nM],Ki [4] [nM],Emax [5] [%],Ki [6] [nM],Ki [7] [nM],EC50 [8] [nM],Emax [9] [%],Ki [10] [nM],Emax [11] [%],Ki [12] [nM],EC50 [13] [nM],Emax [14] [%],Ki [15] [nM],Emax [16] [%],Ki [17] [nM],EC50 [18] [nM],EC50 [19] [nM],Ki [20] [nM],Structure (SMILES)
4.9,2900,48000,180,88,2.2,14000,1900,108,3900,84,860,410,89,10,101,810,90,480,–,C#CC1=CC[C@H](N(CCC)CCCCNC(=O)c2ccc(OCCCc3cn(CCCC)nn3)c(OC)c2)CO1
–,–,–,60,–,–,28000,–,100,–,73,1800,–,–,–,93,110,–,–,18000,C#CC1=CC[C@H](N(CCC)CCCCNC(=O)c2ccc(-c3ccccc3)cc2)CC1
24,1700,25000,800,82,1.6,3600,7300,87,4600,84,2400,980,85,53,86,2800,3800,140,–,CCCCn1cc(CCCOc2ccc(C(=O)NCCCCN(CCC)CCc3ccc(O)c4[nH]c(=O)ccc34)cc2OC)nn1

# More lines, now with the values behind:
Structure (SMILES),Ki [1] [nM],EC50 [2] [nM],Ki [3] [nM],Ki [4] [nM],Emax [5] [%],Ki [6] [nM],Ki [7] [nM],EC50 [8] [nM],Emax [9] [%],Ki [10] [nM],Emax [11] [%],Ki [12] [nM],EC50 [13] [nM],Emax [14] [%],Ki [15] [nM],Emax [16] [%],Ki [17] [nM],EC50 [18] [nM],EC50 [19] [nM],Ki [20] [nM]
C#CC1=CC[C@@H](N(CCC)CCCCNC(=O)c2ccc(-c3ccccc3)cc2)CC1,–,–,–,30,92,–,9000,–,104,–,–,620,–,100,–,93,160,–,–,13000
CCCCn1cc(CCCOc2ccc(C(=O)NCCCCN(CCC)[C@H]3CCc4c(O)cccc4C3)cc2OC)nn1,0.47,4,700,9.4,90,0.21,710,2.9,110,2900,99,85,2.1,97,0.54,94,22,3.1,1.4,–
C#CC1=CC[C@@H](N(CCC)CCCCNC(=O)c2ccc(OCCCc3cn(CCCC)nn3)c(OC)c2)CO1,1.6,660,24000,30,99,0.63,8000,28,92,2600,61,1000,110,94,2.9,88,130,52,380,–
CCCCn1cc(CCCOc2ccc(C(=O)NCCCCN(CCC)[C@@H]3CCc4c(O)cccc4C3)cc2OC)nn1,18,–,21000,290,36,1.2,1000,–,27,23000,< 5,480,830,< 5,30,56,200,530,30,–
